{"source": "ChEMBL document CHEMBL3351726", "about": "(J Med Chem, 2014)", "key": {"[1]": {"molecular_target": "T1, Sodium channel protein type 9 subunit alpha (Homo sapiens, UniProt Q15858)", "experiment": "Inhibition of human Nav1.7 expressed in HEK-293 cells assessed as time for channel-mediated current inhibition at 2 nM by time-course experiment", "assay_type": "cell-based", "conditions": "HEK293", "summary_of_the_method": "(§1)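 HEK-293 cells on poly-D-lysine-coated dishes in DMEM at 37 °C, 5% CO2; recorded 12−48 h after plating. Whole-cell voltage-clamp sodium currents under continuous perfusion with extracellular solution. Compounds applied via a gravity-driven superfusion pipette array with its outlet about 100 μm from the cell.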"}, "[2]": {"experiment": "Retention time of the compound measured over 15 mins at flow rate of 1 mL/min by HPLC"}, "HEK293": {"test_system": "HEK293", "experiment": "Selectivity ratio of IC50 for rat Nav1.2 expressed in HEK-293 cells to IC50 for human Nav1.7 expressed in HEK-293 cells", "assay_type": "cell-based"}, "[3]": {"experiment": "Retention time of the compound measured over 30 mins at flow rate of 1 mL/min by HPLC", "assay_type": "physicochemical", "conditions": "0.5 h", "summary_of_the_method": "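Reversed-phase analytical HPLC or LC−MS on a SymmetryShield RP18 column (5 μm, 4.6 × 150 mm). Gradient 10−60% B over 30 min at 1 mL/min; A = 0.1% TFA in water, B = 0.1% TFA in acetonitrile.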"}, "[4]": {"molecular_target": "T1, Sodium channel protein type 9 subunit alpha", "experiment": "Inhibition of human Nav1.7 expressed in HEK-293 cells at -130 to -110 mV holding potential by whole-cell voltage clamp analysis", "assay_type": "cell-based, HEK293"}, "[5]": {"experiment": "Retention time of the compound measured over 6 mins at flow rate of 0.5 mL/min by HPLC", "assay_type": "physicochemical", "conditions": "0.1 h"}, "[6]": {"molecular_target": "T1, Sodium channel protein type 9 subunit alpha", "experiment": "Inhibition of human Nav1.7 expressed in HEK-293 cells assessed as inhibition of channel-mediated current at 1 nM by time-course experiment", "assay_type": "cell-based", "conditions": "HEK293", "summary_of_the_method": "as §1"}, "[7]": {"molecular_target": "T1, Sodium channel protein type 9 subunit alpha", "experiment": "Inhibition of human Nav1.7 expressed in HEK-293 cells assessed as inhibition of channel-mediated current at 1 nM followed by wash-out and compound treatment at 0.1 nM by time-course experiment relative to initial peak amplitude", "assay_type": "cell-based", "conditions": "HEK293", "summary_of_the_method": "as §1"}}, "note": "The source made the active and inactive calls. No cut-off for these calls is given here. Residues, ends and D or L forms follow the SMILES beside them.", "data": [{"smiles": "CSCC[C@@H]1NC(=O)CNC(=O)[C@H](CCC(=O)O)NC(=O)[C@@H]2CSSC[C@H](NC(=O)[C@@H](N)Cc3ccc(O)cc3)C(=O)N[C@@H](CCC(N)=O)C(=O)N[C@@H](CCCCN)C(=O)N[C@@H](Cc3c[nH]c4ccccc34)C(=O)N[C@@H](CCSC)C(=O)N[C@@H](Cc3c[nH]c4ccccc34)C(=O)N[C@@H]([C@@H](C)O)C(=O)N[C@H]3CSSC[C@H](NC(=O)[C@H](C(C)C)NC1=O)C(=O)N[C@@H](CCCNC(=N)N)C(=O)N[C@@H](CC(C)C)C(=O)N[C@@H](Cc1c[nH]c4ccccc14)C(=O)N[C@H](C(=O)N[C@@H](CCCCN)C(=O)N[C@@H](CCCCN)C(=O)N[C@@H](CCCCN)C(=O)N[C@@H](CC(C)C)C(=O)N[C@@H](Cc1c[nH]c4ccccc14)C(=O)O)CSSC[C@H](NC(=O)[C@H](CCCCN)NC(=O)[C@H](CCCNC(=N)N)NC(=O)[C@H](C)NC(=O)[C@H](CO)NC(=O)[C@H](CC(=O)O)NC3=O)C(=O)N2", "values": [{"measurement": "TIME", "setting": "[1]", "value": 0.0606, "unit": "h"}, {"measurement": "Retention_time", "setting": "[2]", "value": 9.29, "unit": "min"}, {"measurement": "Ratio IC50", "setting": "HEK293", "value": 40}, {"measurement": "Retention_time", "setting": "[3]", "value": 14.54, "unit": "min"}]}, {"smiles": "[H][C@]12CSSC[C@@H](C(=O)N[C@@H](CCCCN)C(=O)N[C@@H](CCCCN)C(=O)N[C@@H](CC(C)C)C(=O)N[C@@H](Cc3c[nH]c4ccccc34)C(=O)O)NC(=O)[C@H](Cc3c[nH]c4ccccc34)NC(=O)[C@H](CC(C)C)NC(=O)[C@H](CCCNC(=N)N)NC(=O)[C@]3([H])CSSC[C@]([H])(NC(=O)[C@]([H])([C@@H](C)O)NC(=O)[C@H](Cc4c[nH]c5ccccc45)NC(=O)[C@H](CCSC)NC(=O)[C@H](Cc4c[nH]c5ccccc45)NC(=O)[C@H](CCCCN)NC(=O)[C@H](CCC(N)=O)NC(=O)[C@@H](NC(=O)[C@@H](N)Cc4ccc(O)cc4)CSSC[C@]([H])(NC1=O)C(=O)N[C@@H](CCC(=O)O)C(=O)NCC(=O)N[C@@H](CC(C)C)C(=O)N[C@@H](C(C)C)C(=O)N3)C(=O)N[C@@H](CC(=O)O)C(=O)N[C@@H](CO)C(=O)N[C@@H](C)C(=O)N[C@@H](CCCNC(=N)N)C(=O)N[C@@H](CCCCN)C(=O)N2", "note": "(HELM PEPTIDE1{Y.C.Q.K.W.M.W.T.C.D.S.A.R.K.C.C.E.G.L.V.C.R.L.W.C.K.K.L.W}$PEPTIDE1,PEPTIDE1,2:R3-16:R3|PEPTIDE1,PEPTIDE1,9:R3-21:R3|PEPTIDE1,PEPTIDE1,15:R3-25:R3$$$V2.0)", "values": [{"measurement": "Retention_time", "setting": "[2]", "value": 9.25, "unit": "min"}, {"measurement": "IC50", "setting": "[4]", "value": 67, "unit": "nM"}, {"measurement": "Ratio IC50", "setting": "HEK293", "value": 1}, {"measurement": "Retention_time", "setting": "[3]", "value": 15.35, "unit": "min"}]}, {"smiles": "COC(=O)[C@H](Cc1c[nH]c2ccccc12)NC(=O)[C@H](CC(C)C)NC(=O)[C@H](CCCCN)NC(=O)[C@H](CCCCN)NC(=O)[C@H](CCCCN)NC(=O)[C@@H]1CSSC[C@@H]2NC(=O)[C@H](CCCCN)NC(=O)[C@H](CCCNC(=N)N)NC(=O)[C@H](CCC(=O)O)NC(=O)[C@H](CO)NC(=O)[C@H](CC(=O)O)NC(=O)[C@@H]3CSSC[C@H](NC(=O)[C@H](C(C)C)NC(=O)[C@H](CCSC)NC(=O)CNC(=O)[C@H](CCC(=O)O)NC(=O)[C@H](CSSC[C@H](NC(=O)[C@@H](N)Cc4ccc(O)cc4)C(=O)N[C@@H](CCC(N)=O)C(=O)N[C@@H](CCCCN)C(=O)N[C@@H](Cc4c[nH]c5ccccc45)C(=O)N[C@@H](CCSC)C(=O)N[C@@H](Cc4c[nH]c5ccccc45)C(=O)N[C@@H]([C@@H](C)O)C(=O)N3)NC2=O)C(=O)N[C@@H](CCCNC(=N)N)C(=O)N[C@@H](CC(C)C)C(=O)N[C@@H](Cc2c[nH]c3ccccc23)C(=O)N1", "values": [{"measurement": "Retention_time", "setting": "[5]", "value": 2.93, "unit": "min"}, {"measurement": "IC50", "setting": "[4]", "value": 0.6, "unit": "nM"}, {"measurement": "Ratio IC50", "setting": "HEK293", "value": 5}, {"measurement": "Retention_time", "setting": "[3]", "value": 13.17, "unit": "min"}]}, {"smiles": "CSCC[C@@H]1NC(=O)CNC(=O)[C@H](CCC(=O)O)NC(=O)[C@@H]2CSSC[C@H](NC(=O)[C@@H](N)Cc3ccc(O)cc3)C(=O)N[C@@H](CCC(N)=O)C(=O)N[C@@H](CCCCN)C(=O)N[C@@H](Cc3c[nH]c4ccccc34)C(=O)N[C@@H](CCSC)C(=O)N[C@@H](Cc3c[nH]c4ccccc34)C(=O)N[C@@H]([C@@H](C)O)C(=O)N[C@H]3CSSC[C@H](NC(=O)[C@H](C(C)C)NC1=O)C(=O)N[C@@H](CCCNC(=N)N)C(=O)N[C@@H](CC(C)C)C(=O)N[C@@H](Cc1c[nH]c4ccccc14)C(=O)N[C@H](C(=O)N[C@@H](CCCCN)C(=O)N[C@@H](CCCCN)C(=O)N[C@@H](CCCCN)C(=O)N[C@@H](CC(C)C)C(=O)N[C@@H](Cc1c[nH]c4ccccc14)C(=O)Nc1ccccc1)CSSC[C@H](NC(=O)[C@H](CCCCN)NC(=O)[C@H](CCCNC(=N)N)NC(=O)[C@H](CCC(=O)O)NC(=O)[C@H](CO)NC(=O)[C@H](CC(=O)O)NC3=O)C(=O)N2", "values": [{"measurement": "Retention_time", "setting": "[5]", "value": 2.57, "unit": "min"}, {"measurement": "IC50", "setting": "[4]", "value": 0.8, "unit": "nM"}, {"measurement": "Ratio IC50", "setting": "HEK293", "value": 4}, {"measurement": "Retention_time", "setting": "[3]", "value": 14.13, "unit": "min"}]}, {"smiles": "CC[C@H](C)[C@H](NC(=O)[C@@H](NC(=O)[C@H](CCCCN)NC(=O)[C@H](CCCCN)NC(=O)[C@H](CCCCN)NC(=O)[C@@H]1CSSC[C@@H]2NC(=O)[C@H](CCCCN)NC(=O)[C@H](CCCNC(=N)N)NC(=O)[C@H](C)NC(=O)[C@H](CO)NC(=O)[C@H](CC(=O)O)NC(=O)[C@@H]3CSSC[C@H](NC(=O)[C@H](C(C)C)NC(=O)[C@H](CC(C)C)NC(=O)CNC(=O)[C@H](CCC(=O)O)NC(=O)[C@H](CSSC[C@H](NC(=O)[C@@H](N)Cc4ccc(O)cc4)C(=O)N[C@@H](CCC(N)=O)C(=O)N[C@@H](CCCCN)C(=O)N[C@@H](Cc4c[nH]c5ccccc45)C(=O)N[C@@H](CCSC)C(=O)N[C@@H](Cc4c[nH]c5ccccc45)C(=O)N[C@@H]([C@@H](C)O)C(=O)N3)NC2=O)C(=O)N[C@@H](CCCNC(=N)N)C(=O)N[C@@H](CC(C)C)C(=O)N[C@@H](Cc2c[nH]c3ccccc23)C(=O)N1)C(C)C)C(=O)O", "note": "(HELM PEPTIDE1{Y.C.Q.K.W.M.W.T.C.D.S.A.R.K.C.C.E.G.L.V.C.R.L.W.C.K.K.K.V.I}$PEPTIDE1,PEPTIDE1,2:R3-16:R3|PEPTIDE1,PEPTIDE1,9:R3-21:R3|PEPTIDE1,PEPTIDE1,15:R3-25:R3$$$V2.0)", "values": [{"measurement": "Retention_time", "setting": "[2]", "value": 9, "unit": "min"}, {"measurement": "IC50", "setting": "[4]", "value": 4, "unit": "nM"}, {"measurement": "Retention_time", "setting": "[3]", "value": 14.79, "unit": "min"}]}, {"smiles": "CNC(=O)[C@H](Cc1c[nH]c2ccccc12)NC(=O)[C@H](CC(C)C)NC(=O)[C@H](CCCCN)NC(=O)[C@H](CCCCN)NC(=O)[C@H](CCCCN)NC(=O)[C@@H]1CSSC[C@@H]2NC(=O)[C@H](CCCCN)NC(=O)[C@H](CCCNC(=N)N)NC(=O)[C@H](CCC(=O)O)NC(=O)[C@H](CO)NC(=O)[C@H](CC(=O)O)NC(=O)[C@@H]3CSSC[C@H](NC(=O)[C@H](C(C)C)NC(=O)[C@H](CCSC)NC(=O)CNC(=O)[C@H](CCC(=O)O)NC(=O)[C@H](CSSC[C@H](NC(=O)[C@@H](N)Cc4ccc(O)cc4)C(=O)N[C@@H](CCC(N)=O)C(=O)N[C@@H](CCCCN)C(=O)N[C@@H](Cc4c[nH]c5ccccc45)C(=O)N[C@@H](CCSC)C(=O)N[C@@H](Cc4c[nH]c5ccccc45)C(=O)N[C@@H]([C@@H](C)O)C(=O)N3)NC2=O)C(=O)N[C@@H](CCCNC(=N)N)C(=O)N[C@@H](CC(C)C)C(=O)N[C@@H](Cc2c[nH]c3ccccc23)C(=O)N1", "values": [{"measurement": "Retention_time", "setting": "[5]", "value": 2.52, "unit": "min"}, {"measurement": "inhibition", "setting": "[6]", "value": "Active"}, {"measurement": "IC50", "setting": "[4]", "value": 0.042, "unit": "nM"}, {"measurement": "inhibition", "setting": "[7]", "value": 80, "unit": "%"}, {"measurement": "Ratio IC50", "setting": "HEK293", "value": 83}, {"measurement": "Retention_time", "setting": "[3]", "value": 12.44, "unit": "min"}]}]}
